Test results reported in ChEMBL document CHEMBL4229515, “A novel synthesis of 2-arylbenzimidazoles in molecular sieves-MeOH system and their antitubercular activity” (Bioorg Med Chem, 2018).
≈ marks a conversion by molar mass, not a printed value.

How the values were obtained:
[1] = Lipophilicity, log P of the compound; type: physicochemical; conditions: octanol/water
[2] = system: Mycobacterium tuberculosis; test: Antimycobacterial activity against Mycobacterium tuberculosis H37Rv by BACTEC 460 radiometric method; type: functional
Procedure, shortened: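 Radiometric BACTEC assay against the H37Rv strain, run per a previously reported method. Positive controls were rifampicin, streptomycin and isoniazid. The MIC was read in µM.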

[3] = target: DNA gyrase subunit A/DNA gyrase subunit B (Mycobacterium tuberculosis (strain ATCC 25618 / H37Rv), UniProt P9WG45+P9WG47); test: Inhibition of Mycobacterium tuberculosis DNA gyrase supercoiling activity using relaxed pBR322 as substrate after 30 mins by agarose gel electrophoresis; type: protein-complex assay
Sequence of DNA gyrase subunit A/DNA gyrase subunit B (P9WG45 whole entry): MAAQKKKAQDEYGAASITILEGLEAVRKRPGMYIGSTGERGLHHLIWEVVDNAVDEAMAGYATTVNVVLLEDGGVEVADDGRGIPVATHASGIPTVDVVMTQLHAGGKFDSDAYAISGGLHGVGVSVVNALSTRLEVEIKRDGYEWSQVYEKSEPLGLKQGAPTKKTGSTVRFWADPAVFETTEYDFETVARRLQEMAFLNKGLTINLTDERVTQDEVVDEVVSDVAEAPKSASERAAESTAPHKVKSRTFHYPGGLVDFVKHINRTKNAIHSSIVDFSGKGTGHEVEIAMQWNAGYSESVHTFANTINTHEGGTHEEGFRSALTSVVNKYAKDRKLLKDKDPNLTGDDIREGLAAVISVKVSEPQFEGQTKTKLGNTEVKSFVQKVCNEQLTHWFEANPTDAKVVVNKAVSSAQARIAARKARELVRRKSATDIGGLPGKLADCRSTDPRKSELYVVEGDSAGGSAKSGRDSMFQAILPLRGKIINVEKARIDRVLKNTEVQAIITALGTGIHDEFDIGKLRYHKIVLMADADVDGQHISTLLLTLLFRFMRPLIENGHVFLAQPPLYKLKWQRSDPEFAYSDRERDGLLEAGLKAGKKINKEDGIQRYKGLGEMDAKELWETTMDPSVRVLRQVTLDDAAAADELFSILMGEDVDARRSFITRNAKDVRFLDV
Sequence of DNA gyrase subunit A/DNA gyrase subunit B (P9WG47 whole entry): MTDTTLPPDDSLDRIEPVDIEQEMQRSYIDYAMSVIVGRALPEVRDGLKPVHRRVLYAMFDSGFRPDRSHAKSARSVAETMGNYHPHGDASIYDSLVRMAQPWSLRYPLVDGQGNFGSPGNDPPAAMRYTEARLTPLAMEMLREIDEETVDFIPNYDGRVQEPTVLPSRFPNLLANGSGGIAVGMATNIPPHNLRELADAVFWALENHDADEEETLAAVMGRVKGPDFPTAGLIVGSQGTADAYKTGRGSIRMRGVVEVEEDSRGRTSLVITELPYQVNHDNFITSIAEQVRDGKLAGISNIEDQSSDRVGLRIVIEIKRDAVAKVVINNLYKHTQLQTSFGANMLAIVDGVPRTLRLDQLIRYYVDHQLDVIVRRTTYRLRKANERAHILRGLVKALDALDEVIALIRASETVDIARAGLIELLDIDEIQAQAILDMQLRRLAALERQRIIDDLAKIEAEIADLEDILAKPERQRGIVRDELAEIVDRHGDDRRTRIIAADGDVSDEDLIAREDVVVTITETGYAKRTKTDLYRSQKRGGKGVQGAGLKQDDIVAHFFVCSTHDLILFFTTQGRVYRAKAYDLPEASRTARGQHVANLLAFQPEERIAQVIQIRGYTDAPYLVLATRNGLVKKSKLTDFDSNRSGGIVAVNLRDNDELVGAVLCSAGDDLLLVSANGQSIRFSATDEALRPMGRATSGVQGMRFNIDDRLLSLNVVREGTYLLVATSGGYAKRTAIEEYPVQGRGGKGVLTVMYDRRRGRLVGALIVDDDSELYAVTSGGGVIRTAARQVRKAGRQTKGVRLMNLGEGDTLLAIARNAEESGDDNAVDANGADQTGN

| SMILES | logP ([1]; read-out: logP) | MIC [2] [µM] | logP [1] | IC50 [3] [µM] |
| --- | --- | --- | --- | --- |
| COc1ccccc1-c1nc2ccccc2[nH]1 | 2.74 | 406 (≈ 91.1 µg/mL) | – | – |
| NNC(=O)c1ccncc1 [ISONIAZID] | – | 1 (≈ 0.137 µg/mL) | 0.64 | – |
| c1ccc2c(c1)nc(-c1ccc3c(c1)OCO3)n2Cc1ccc2c(c1)OCO2 | 2.64 | 67 (≈ 24.9 µg/mL) | – | 85.7 |
| COc1ccc2c(c1)nc(-c1ccc(F)cc1)n2Cc1ccc(F)cc1 | 5.02 | 285 (≈ 99.9 µg/mL) | – | – |
| CO[C@H]1/C=C/O[C@@]2(C)Oc3c(C)c(O)c4c(O)c(c(/C=N/N5CCN(C)CC5)c(O)c4c3C2=O)NC(=O)/C(C)=C\C=C\[C@H](C)[C@H](O)[C@@H](C)[C@@H](O)[C@@H](C)[C@H](OC(C)=O)[C@@H]1C [RIFAMPIN] | – | 3 (≈ 2.47 µg/mL) | 3.72 | – |
| COc1ccc2c(c1)nc(-c1ccc3c(c1)OCO3)n2Cc1ccc2c(c1)OCO2 | 4.26 | 24 (≈ 9.66 µg/mL) | – | 294 |
| [H]/N=C(/N)N[C@H]1[C@H](O)[C@@H](O)[C@H](O[C@@H]2O[C@@H](C)[C@](O)(C=O)[C@H]2O[C@@H]2O[C@@H](CO)[C@H](O)[C@@H](O)[C@@H]2NC)[C@@H](N/C(N)=N\[H])[C@@H]1O [STREPTOMYCIN] | 8.01 | 4 (≈ 2.33 µg/mL) | – | – |
| COc1ccc2[nH]c(-c3ccc(F)cc3)nc2c1 | 2.9 | 103 (≈ 25 µg/mL) | – | 380 |
| Fc1ccc(Cn2c(-c3ccc(F)cc3)nc3ccccc32)cc1 | 5.51 | 312 (≈ 99.9 µg/mL) | – | – |
| Oc1ccc(-c2nc3ccccc3[nH]2)cc1 | 2.47 | 424 (≈ 89.1 µg/mL) | – | – |
